Experimental data: ChEMBL document CHEMBL1681713, “Lead detoxification activities and ADMET hepatotoxicities of a class of novel 5-(1-carbonyl-L-amino-acid)-2,2-dimethyl-[1,3]dithiolane-4-carboxylic acids” (Bioorg Med Chem Lett, 2011)

What was measured:
Kidney [1] = assay: Toxicity in mouse assessed as effect on manganese level in kidney per gram of organ at 0.4 mmol/kg, ip qd for 5 days; type: organism-based; conditions: in vivo, 120 h
[2] = Apparent permeability from apical to basolateral side of human Caco2 cells at 4 mM up to 120 mins by HPLC analysis; type: ADME, cell-based; conditions: Caco-2
Procedure, shortened: (§1)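 Permeability measured across Caco-2 cell monolayers.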

Kidney [3] = assay: Toxicity in mouse assessed as effect on zinc level in kidney per gram of organ at 0.4 mmol/kg, ip qd for 5 days; type: organism-based; conditions: in vivo, 120 h
Kidney [4] = assay: Toxicity in mouse assessed as effect on copper level in kidney per gram of organ at 0.4 mmol/kg, ip qd for 5 days; type: organism-based; conditions: in vivo, 120 h
Liver [5] = assay: Toxicity in mouse assessed as effect on zinc level in liver per gram of organ at 0.4 mmol/kg, ip qd for 5 days; type: organism-based; conditions: in vivo, 120 h
Liver [6] = assay: Detoxification activity against lead-induced toxicity in mouse assessed as reduction lead level in liver per gram of organ at 0.4 mmol/kg, ip qd for 5 days measured 24 hrs last post dose by synchrotron X-ray fluorescence analysis; type: functional
Procedure, shortened: (§2)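 Lead-loaded mice were given normal saline vehicle (negative control) or test agent at 0.2, 0.4 or 0.6 mmol/kg. Lead was measured in liver, kidney, left femur and brain and reported as mean ± SD µg Pb/g organ against the NS group.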

Caco-2 = assay: Efflux ratio of permeability […] in human Caco2 cells at 4 mM up to 120 mins by HPLC analysis; type: ADME, cell-based; conditions: caco-2, 2 h, 4000 µM; procedure, shortened: as §1
Brain [7] = assay: Toxicity in mouse assessed as effect on zinc level in brain per gram of organ at 0.4 mmol/kg, ip qd for 5 days; type: organism-based; conditions: in vivo, 120 h
Kidney [8] = assay: Detoxification activity against lead-induced toxicity in mouse assessed as reduction lead level in kidney per gram of organ at 0.4 mmol/kg, ip qd for 5 days measured 24 hrs last post dose by synchrotron X-ray fluorescence analysis; type: functional; procedure, shortened: as §2
[9] = Detoxification activity against lead-induced toxicity in mouse assessed as reduction lead level in urine at 0.4 mmol/kg, ip qd for 5 days measured 24 hrs last post dose by synchrotron X-ray fluorescence analysis; type: functional
Procedure, shortened: (§3)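 Lead-loaded mice were given normal saline vehicle, DL-penicillamine or NaDMS (positive controls), or test agent, each at 0.4 mmol/kg; n = 12 per group. Lead was measured in feces and urine and reported as mean ± SD µg Pb/g excrement against the NS group.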

[10] = Detoxification activity against lead-induced toxicity in mouse assessed as reduction lead level in feces at 0.4 mmol/kg, ip qd for 5 days measured 24 hrs last post dose by synchrotron X-ray fluorescence analysis; type: functional; procedure, shortened: as §3
Femur = assay: Detoxification activity against lead-induced toxicity in mouse assessed as reduction lead level in femurs per gram of organ at 0.4 mmol/kg, ip qd for 5 days measured 24 hrs last post dose by synchrotron X-ray fluorescence analysis; type: functional; procedure, shortened: as §2
Liver [11] = assay: Toxicity in mouse assessed as effect on manganese level in liver per gram of organ at 0.4 mmol/kg, ip qd for 5 days; type: organism-based; conditions: in vivo, 120 h
Brain [12] = assay: Toxicity in mouse assessed as effect on manganese level in brain per gram of organ at 0.4 mmol/kg, ip qd for 5 days; type: organism-based; conditions: in vivo, 120 h
Brain [13] = assay: Detoxification activity against lead-induced toxicity in mouse assessed as reduction lead level in brain per gram of organ at 0.4 mmol/kg, ip qd for 5 days measured 24 hrs last post dose by synchrotron X-ray fluorescence analysis; type: functional; procedure, shortened: as §2
Brain [14] = assay: Toxicity in mouse assessed as effect on calcium level in brain per gram of organ at 0.4 mmol/kg, ip qd for 5 days; type: organism-based; conditions: in vivo, 120 h
Brain [15] = assay: Toxicity in mouse assessed as effect on copper level in brain per gram of organ at 0.4 mmol/kg, ip qd for 5 days; type: organism-based; conditions: in vivo, 120 h
[16] = Apparent permeability from basolateral to apical side of human Caco2 cells at 4 mM up to 120 mins by HPLC analysis; type: ADME, cell-based; conditions: Caco-2; procedure, shortened: as §1
Liver [17] = assay: Toxicity in mouse assessed as effect on iron level in liver per gram of organ at 0.4 mmol/kg, ip qd for 5 days; type: organism-based; conditions: in vivo, 120 h
Mus musculus = assay: Toxicity in mouse assessed as change in bodyweight at 0.4 mmol/kg, ip qd for 5 days; type: organism-based; conditions: in vivo, 120 h
Procedure, shortened: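 Lead-loaded mice were given normal saline vehicle or test agent at 0.4 mmol/kg. Body weights were recorded and compared with the NS group to assess growth.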

Liver [18] = assay: Toxicity in mouse assessed as effect on calcium level in liver per gram of organ at 0.4 mmol/kg, ip qd for 5 days; type: organism-based; conditions: in vivo, 120 h
Liver [19] = assay: Toxicity in mouse assessed as effect on copper level in liver per gram of organ at 0.4 mmol/kg, ip qd for 5 days; type: organism-based; conditions: in vivo, 120 h
Brain [20] = assay: Toxicity in mouse assessed as effect on iron level in brain per gram of organ at 0.4 mmol/kg, ip qd for 5 days; type: organism-based; conditions: in vivo, 120 h
Kidney [21] = assay: Toxicity in mouse assessed as effect on calcium level in kidney per gram of organ at 0.4 mmol/kg, ip qd for 5 days; type: organism-based; conditions: in vivo, 120 h
Kidney [22] = assay: Toxicity in mouse assessed as effect on iron level in kidney per gram of organ at 0.4 mmol/kg, ip qd for 5 days; type: organism-based; conditions: in vivo, 120 h

Row | SMILES | Activity (Kidney [1]) [µg/g] | Papp A→B at 2 h, 4000 µM [2] [×10⁻⁶ cm/s] | Activity (Kidney [3]) [µg/g] | Activity (Kidney [4]) [µg/g] | Activity (Liver [5]) [µg/g] | Activity (Liver [6]) [µg/g] | Ratio (Caco-2) | Activity (Brain [7]) [µg/g] | Activity (Kidney [8]) [µg/g] | Activity [9] [µg/g] | Activity [10] [µg/g] | Activity (Femur) [µg/g] | Activity (Liver [11]) [µg/g] | Activity (Brain [12]) [µg/g] | Activity (Brain [13]) [µg/g] | Activity (Brain [14]) [µg/g] | Activity (Brain [15]) [µg/g] | Papp B→A at 2 h, 4000 µM [16] [×10⁻⁶ cm/s] | Activity (Liver [17]) [µg/g] | Activity (Mus musculus) [g] | other results
1 | CC1(C)SC(C(=O)O)C(C(=O)N[C@@H](CC(N)=O)C(=O)O)S1 (stereo not given in full) | 1.42 | 16.6 | 28.13 | 3.72 | 37.92 | 3.99 | 3.23 | 34.95 | 7.06 | 2.12 | 4.71 | 16.62 | 1.38 | 0.69 | 0.58 | 71.3 | 2.58 | 5.15 | 153.07 | 31.3 | Activity (Liver [18]): 60.41 µg/g; Activity (Liver [19]): 3.74 µg/g; Activity (Brain [20]): 57.5 µg/g; Activity (Kidney [21]): 76.36 µg/g; Activity (Kidney [22]): 94.84 µg/g
2 | CSCC[C@H](NC(=O)C1SC(C)(C)SC1C(=O)O)C(=O)O (stereo not given in full) | 1.37 | 15.7 | 27.79 | 3.65 | 36.78 | 3.51 | 3.11 | 33.66 | 6.36 | 2.26 | 4.35 | 13.71 | 1.39 | 0.73 | 0.91 | 70.51 | 2.41 | 5.05 | 153.33 | 30 | Activity (Liver [18]): 59.64 µg/g; Activity (Liver [19]): 3.59 µg/g; Activity (Brain [20]): 56.6 µg/g; Activity (Kidney [21]): 77.39 µg/g; Activity (Kidney [22]): 93.88 µg/g
3 | CC[C@H](C)[C@H](NC(=O)C1SC(C)(C)SC1C(=O)O)C(=O)O (stereo not given in full) | 1.44 | 14.2 | 27.41 | 3.54 | 36.79 | 5 | 2.9 | 33 | 6.49 | 2.42 | 4.1 | 14.32 | 1.34 | 0.75 | 1.42 | 69 | 2.48 | 4.91 | 152.94 | 30.6 | Activity (Liver [18]): 59.96 µg/g; Activity (Liver [19]): 3.73 µg/g; Activity (Brain [20]): 56.49 µg/g; Activity (Kidney [21]): 75.99 µg/g; Activity (Kidney [22]): 92.98 µg/g
4 | CC1(C)SC(C(=O)O)C(C(=O)O)S1 (stereo not given) | 1.3 | 13.7 | 28 | 3.4 | 36.66 | 4.02 | 2.91 | 34.54 | 7.12 | 1.93 | 4.57 | 15.47 | 1.36 | 0.7 | 1.42 | 71.33 | 2.42 | 4.68 | 152.9 | 29 | Activity (Liver [18]): 58.87 µg/g; Activity (Liver [19]): 3.61 µg/g; Activity (Brain [20]): 56.6 µg/g; Activity (Kidney [21]): 75.94 µg/g; Activity (Kidney [22]): 95.1 µg/g
